# Active and inactive are the calls of the source. The calls are words filed in the database; no cut-off is given here.
# Tests used:
# MCF7 = test: Growth inhibition in breast cancer MCF7 cell line by MTS assay; type: functional, cell-based; conditions: Homo sapiens
# Summary of the method: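 MCF-7 breast cancer cells exposed to compound for 5 days, then MTS added and formazan read at 490 nm. […] Values are the mean of at least three independent observations.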
# [1] = (§1) Bioavailability in BALB/c mice at 100 mg/kg, po; type: ADME, organism-based; conditions: BALB/c, mouse, in vivo
# Summary of the method: (§2)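 Balb/C mice, three dosed orally by gavage (5-20 mL/kg) and three intravenously; H3PO4 salts formulated as a phosphatidylcholine/water dispersion. Six blood samples collected, the last 4 h postdose. Plasma levels measured by HPLC (detection limit 0.5 µg/mL).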
# [2] = Clearance in BALB/c mice at 10 mg/kg, iv; type: ADME, organism-based; set-up: dose 10 mg/kg, route intravenous; conditions: mouse, in vivo; summary of the method: as §2
# Mus musculus [3] = test: Degradation of HER2 in murine N87 xenograft model at (2*200 mg/kg/day), po; type: functional, organism-based
# Summary of the method: (§3)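 Mice bearing N87 gastric tumor xenografts (high HER-2) given the H3PO4 salt orally at 2 × 200 or 2 × 100 mg/kg/day for 3 days. Reference arm received 17-AAG ip at 90 mg/kg once daily. Animals sacrificed 24 h after the last dose and client proteins in tumor lysates assessed by Western blot.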
# Mus musculus [4] = test: Upregulation of Hsp70 in murine N87 xenograft model at (2*200 mg/kg/day), po; type: functional, organism-based
# [5] = Cmax in BALB/c mice at 100 mg/kg, po; type: ADME, organism-based; set-up: dose 100 mg/kg, route oral; conditions: mouse, in vivo; summary of the method: as §2
# Mus musculus [6] = test: Degradation of pRaf in murine N87 xenograft model at (2*200 mg/kg/day), po; type: functional, organism-based; summary of the method: as §3
# Mus musculus [7] = test: Degradation of pHER2 in murine N87 xenograft model at (2*200 mg/kg/day), po; type: functional, organism-based; summary of the method: as §3
# [8] = (§4) AUC in BALB/c mice at 100 mg/kg, po; type: ADME, organism-based, Plasma; set-up: dose 100 mg/kg, route oral; conditions: BALB/c, mouse, plasma; summary of the method: as §2
# Mus musculus [9] = test: Degradation of pAKT in murine N87 xenograft model at (2*200 mg/kg/day), po; type: functional, organism-based; summary of the method: as §3
# [10] = Tmax in BALB/c mice at 100 mg/kg, po; type: ADME, organism-based; set-up: dose 100 mg/kg, route oral; conditions: mouse, in vivo; summary of the method: as §2
# [11] = Half life in BALB/c mice at 100 mg/kg, po; type: ADME, organism-based; set-up: dose 100 mg/kg, route oral; conditions: mouse, in vivo; summary of the method: as §2
# [12] = Volume of distribution in BALB/c mice at 10 mg/kg, iv; type: ADME, organism-based; set-up: dose 10 mg/kg, route intravenous; conditions: mouse, in vivo, read-out: Vdss; summary of the method: as §2
# Mus musculus [13] = test: Tumor growth inhibition in murine xenograft model using N87 stomach cancer cell line at 200 mg/kg/day, po; type: functional, organism-based; conditions: NCI-N87
# Summary of the method: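 Female nu/nu athymic mice, 6-8 weeks old, implanted sc in the flank with N87 tumor fragments (~2 mm³) or 5 × 10⁶ cells. Established tumors of 50-200 mm³ used, n = 6-10 per group. H3PO4 salt given orally at 1 × 200 or 2 × 100 mg/kg/day, 5 days/week; vehicle-dosed controls. Caliper volumes (l × w²)/2 taken twice weekly.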
# [14] = Half life in BALB/c mice at 10 mg/kg, iv; type: ADME, organism-based; set-up: dose 10 mg/kg, route intravenous; conditions: mouse, in vivo; summary of the method: as §2
# Mus musculus [15] = test: Degradation of PI3K in murine N87 xenograft model at (2*200 mg/kg/day), po; type: functional, organism-based; summary of the method: as §3
# Mus musculus [16] = test: as §1; type: ADME, organism-based; conditions: in vivo; summary of the method: as §2
# Mus musculus [17] = test: as §4; type: ADME, organism-based, Plasma; set-up: dose 100 mg/kg, route oral; conditions: in vivo; summary of the method: as §2
# Mus musculus [18] = test: Degradation of HER2 in A549 tumor xenograft at 200 mg/kg, po; type: functional, organism-based; set-up: dose 200 mg/kg
# Summary of the method: (§5)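 Female nu/nu athymic mice (6-8 weeks old) carrying subcutaneous A549 lung cancer xenografts received a single oral gavage dose of the H₃PO₄ salt (200 mg/kg), formulated as a phosphatidylcholine/water dispersion. Mice were sacrificed at 6, 24 or 48 h, and tumors were harvested. HER-2, pHER-2, pAKT, pRaf and Hsp70 levels were assessed by Western blot.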
# Mus musculus [19] = test: Degradation of pAKT in A549 tumor xenograft at 200 mg/kg, po; type: functional, organism-based; set-up: dose 200 mg/kg; summary of the method: as §5
# [20] = target: Heat shock protein HSP 90-alpha (Homo sapiens) (UniProt P07900); test: Hsp90 inhibition measured as HER-2 degradation in MCF-7 cells
# A549 = test: Degradation of pHER2 in A549 tumor xenograft at 200 mg/kg, po; type: functional, organism-based; set-up: dose 200 mg/kg; conditions: Mus musculus; summary of the method: as §5
# Mus musculus [21] = test: Degradation of pRaf in A549 tumor xenograft at 200 mg/kg, po; type: functional, organism-based; set-up: dose 200 mg/kg; summary of the method: as §5
# Mus musculus [22] = test: Upregulation of Hsp70 in A549 tumor xenograft at 200 mg/kg, po; type: functional, organism-based; set-up: dose 200 mg/kg; summary of the method: as §5
compound,measurement,setting,value
CCC(CC)NCCCn1c(Sc2cc(OC)ccc2I)nc2c(N)ncnc21,IC50,MCF7,200 nM
COc1ccc(I)c(Sc2nc3c(N)ncnc3n2CCCNC(C)(C)C)c1,IC50,MCF7,200 nM
C#CCCCn1c(Sc2cc(OC)ccc2I)nc2c(N)ncnc21,IC50,MCF7,700 nM
COc1ccc(I)c(Sc2nc3c(N)ncnc3n2CCCNC(C)C)c1,bioavailability,[1],55%
same,clearance,[2],62 mL/min/kg
same,Activity,Mus musculus [3],Active
same,Activity,Mus musculus [4],Active
same,Cmax,[5],4700 ng/mL
same,Activity,Mus musculus [6],Active
same,Activity,Mus musculus [7],Active
same,AUC,[8],7500 ng·h/mL
same,Activity,Mus musculus [9],Active
same,IC50,MCF7,600 nM
same,Tmax,[10],0.5 h
same,half-life,[11],1.5 h
same,Vd,[12],22 L/kg
same,Activity,Mus musculus [13],Active
same,half-life,[14],4.2 h
same,Activity,Mus musculus [15],inactive
C#CCCCn1c(Sc2cc(OC)c(OC)c(OC)c2Cl)nc2c(N)nc(F)nc21,IC50,MCF7,1200 nM
CCC(C)NCCCn1c(Sc2cc(OC)ccc2I)nc2c(N)ncnc21 (stereo not drawn),F,Mus musculus [16],28%
same,Cmax,[5],4800 ng/mL
same,AUC,Mus musculus [17],380 µg·min/mL
same,IC50,MCF7,200 nM
same,Tmax,[10],0.5 h
same,half-life,[11],0.7 h
same,Vd,[12],3.4 L/kg
same,Activity,Mus musculus [13],Active
same,half-life,[14],1.3 h
COc1ccc(I)c(Sc2nc3c(N)ncnc3n2CCNCC(C)(C)C)c1,IC50,MCF7,500 nM
same,Activity,Mus musculus [13],Active
COc1ccc(I)c(Sc2nc3c(N)ncnc3n2CCNCC(C)C)c1,Activity,Mus musculus [18],Active
same,Activity,Mus musculus [19],Active
same,IC50,[20],100 nM
same,Activity,A549,Active
same,IC50,MCF7,200 nM
same,Activity,Mus musculus [21],Active
same,Activity,Mus musculus [22],Active

# Reference: ChEMBL document CHEMBL1148609, “Orally active purine-based inhibitors of the heat shock protein 90” (J Med Chem, 2006)
